Measurements reported in ChEMBL document CHEMBL1155876 (J Med Chem, 2008).

Assays:
MCF7 = test: Antiproliferative activity against human MCF7 cells; assay type: functional, cell-based
Procedure, shortened: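 HCT116, HT29 or MCF7 cells were seeded on day 0 in 1:1 Ham's F12/DMEM-high glucose with 10% FBS and 2 mM L-glutamine, then kept overnight at 37 °C in 5% CO2. On day 1, inhibitor in DMSO, diluted 20-fold in serum- and glutamine-free medium, was added. Viability was read on day 4 as total ATP by CellTiter-Glo luminescence.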

MOLT-4 = test: Cell cycle arrested in human MOLT4 cells assessed as accumulation at G2/M phase after 24 hrs; assay type: functional, cell-based; details: MOLT-4, 24 h
Procedure, shortened: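 MOLT-4 leukemia cells were exposed to 3-fold serial dilutions for 24 h at 37 °C. Cells were then resuspended in Tris pH 7.4/NaCl buffer containing 0.2% BSA and 0.1% NP-40, and treated on ice for 30 min with 60 U/mL RNase A and 20 µg/mL propidium iodide. DNA content was measured by FACS.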

[1] = target: Cyclin-dependent kinase 3 (Homo sapiens) (UniProt Q00526); test: Inhibition of CDK3/CyclinE assessed as residual enzyme activity at 1 uM
Chain of Cyclin-dependent kinase 3 (Homo sapiens) (Q00526 whole entry, looked up): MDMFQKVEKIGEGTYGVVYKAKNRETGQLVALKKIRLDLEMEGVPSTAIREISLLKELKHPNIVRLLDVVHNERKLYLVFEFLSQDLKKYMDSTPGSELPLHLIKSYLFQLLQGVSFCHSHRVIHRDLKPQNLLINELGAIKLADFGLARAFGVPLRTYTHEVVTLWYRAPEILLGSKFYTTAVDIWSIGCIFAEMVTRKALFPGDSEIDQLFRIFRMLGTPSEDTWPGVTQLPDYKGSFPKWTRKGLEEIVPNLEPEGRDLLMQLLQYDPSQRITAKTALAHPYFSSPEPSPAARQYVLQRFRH

[2] = target: CDK6/cyclin D3 (Homo sapiens) (UniProt P30281+Q00534); test: Inhibition of CDK6/CyclinD3 assessed as residual enzyme activity at 1 uM; assay type: protein-complex assay
[3] = target: Cyclin-dependent kinase 7 (Homo sapiens) (UniProt P50613); test: Inhibition of CDK7/CyclinH/MAT1 at assessed as residual enzyme activity at 1 uM
[4] = Inhibition of CDK9/CyclinT1 assessed as residual enzyme activity at 1 uM
[5] = target: Serine/threonine-protein kinase Nek2 (Homo sapiens) (UniProt P51955); test: Inhibition of NEK2 at assessed as residual enzyme activity at 1 uM
[6] = target: Serine/threonine-protein kinase PLK3 (Homo sapiens) (UniProt Q9H4B4); test: Inhibition of Plk3 at assessed as residual enzyme activity at 1 uM
HCT-116 = test: Antitumor activity in human HCT116 cells xenografted athymic mouse assessed as growth inhibition at 2.5 mg/kg, po qd; assay type: functional; details: read-out: TGI
[7] = target: Tyrosine-protein kinase ABL1 (Homo sapiens) (UniProt P00519); test: Inhibition of human Abl assessed as residual enzyme activity at 0.1 uM
Homo sapiens [8] = species on record: Homo sapiens; test: Inhibition of human ALK4 assessed as residual enzyme activity at 0.1 uM
[9] = target: Tyrosine-protein kinase receptor UFO (Homo sapiens) (UniProt P30530); test: Inhibition of human Axl kinase assessed as residual enzyme activity at 0.1 uM
[10] = target: Tyrosine-protein kinase Blk (Homo sapiens) (UniProt P51451); test: Inhibition of human Blk kinase assessed as residual enzyme activity at 0.1 uM
[11] = target: Tyrosine-protein kinase BTK (Homo sapiens) (UniProt Q06187); test: Inhibition of human BTK kinase assessed as residual enzyme activity at 0.1 uM
[12] = target: Myotonin-protein kinase (Homo sapiens) (UniProt Q09013); test: Inhibition of human DMPK assessed as residual enzyme activity at 0.1 uM
[13] = target: Epidermal growth factor receptor (Homo sapiens) (UniProt P00533); test: Inhibition of human EGFR kinase assessed as residual enzyme activity at 0.1 uM
Chain of Epidermal growth factor receptor (Homo sapiens) (P00533 whole entry): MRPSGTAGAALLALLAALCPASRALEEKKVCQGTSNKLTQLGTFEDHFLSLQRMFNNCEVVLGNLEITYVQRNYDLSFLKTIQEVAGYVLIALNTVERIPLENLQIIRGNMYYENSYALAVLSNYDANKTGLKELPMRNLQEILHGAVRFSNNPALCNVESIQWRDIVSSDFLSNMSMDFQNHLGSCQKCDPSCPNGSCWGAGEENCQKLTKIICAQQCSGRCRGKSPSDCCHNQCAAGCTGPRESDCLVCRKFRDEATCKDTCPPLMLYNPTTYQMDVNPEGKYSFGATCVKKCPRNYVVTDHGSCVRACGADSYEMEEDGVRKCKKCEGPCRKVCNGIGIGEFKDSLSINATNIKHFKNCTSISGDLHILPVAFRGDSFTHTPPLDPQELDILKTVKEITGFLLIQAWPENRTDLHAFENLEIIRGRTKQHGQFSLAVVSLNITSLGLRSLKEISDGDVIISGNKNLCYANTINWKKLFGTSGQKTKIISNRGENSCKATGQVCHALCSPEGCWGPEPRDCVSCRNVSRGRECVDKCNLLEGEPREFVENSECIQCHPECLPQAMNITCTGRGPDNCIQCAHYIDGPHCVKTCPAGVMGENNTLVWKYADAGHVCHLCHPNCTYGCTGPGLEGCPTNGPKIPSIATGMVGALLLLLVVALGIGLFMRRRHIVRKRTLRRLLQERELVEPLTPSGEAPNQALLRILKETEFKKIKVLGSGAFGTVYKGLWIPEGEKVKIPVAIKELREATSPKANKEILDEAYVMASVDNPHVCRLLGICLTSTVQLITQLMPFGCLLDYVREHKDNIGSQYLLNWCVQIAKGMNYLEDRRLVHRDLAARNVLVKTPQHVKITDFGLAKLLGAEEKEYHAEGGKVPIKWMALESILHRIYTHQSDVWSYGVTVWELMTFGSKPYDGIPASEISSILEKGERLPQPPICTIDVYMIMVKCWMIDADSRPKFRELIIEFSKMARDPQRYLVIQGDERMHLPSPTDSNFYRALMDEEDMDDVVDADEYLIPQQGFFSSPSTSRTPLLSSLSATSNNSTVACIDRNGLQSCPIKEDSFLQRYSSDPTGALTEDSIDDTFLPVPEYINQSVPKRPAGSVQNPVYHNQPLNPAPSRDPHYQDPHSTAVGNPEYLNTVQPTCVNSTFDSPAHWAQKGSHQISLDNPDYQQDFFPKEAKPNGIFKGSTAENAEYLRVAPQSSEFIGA

[14] = target: Ephrin type-B receptor 1 (Homo sapiens) (UniProt P54762); test: Inhibition of human EphB1 kinase assessed as residual enzyme activity at 0.1 uM
[15] = target: Inhibitor of nuclear factor kappa-B kinase subunit beta (Homo sapiens) (UniProt O14920); test: Inhibition of human IKK-beta kinase assessed as residual enzyme activity at 0.1 uM
Chain of Inhibitor of nuclear factor kappa-B kinase subunit beta (Homo sapiens) (O14920 whole entry): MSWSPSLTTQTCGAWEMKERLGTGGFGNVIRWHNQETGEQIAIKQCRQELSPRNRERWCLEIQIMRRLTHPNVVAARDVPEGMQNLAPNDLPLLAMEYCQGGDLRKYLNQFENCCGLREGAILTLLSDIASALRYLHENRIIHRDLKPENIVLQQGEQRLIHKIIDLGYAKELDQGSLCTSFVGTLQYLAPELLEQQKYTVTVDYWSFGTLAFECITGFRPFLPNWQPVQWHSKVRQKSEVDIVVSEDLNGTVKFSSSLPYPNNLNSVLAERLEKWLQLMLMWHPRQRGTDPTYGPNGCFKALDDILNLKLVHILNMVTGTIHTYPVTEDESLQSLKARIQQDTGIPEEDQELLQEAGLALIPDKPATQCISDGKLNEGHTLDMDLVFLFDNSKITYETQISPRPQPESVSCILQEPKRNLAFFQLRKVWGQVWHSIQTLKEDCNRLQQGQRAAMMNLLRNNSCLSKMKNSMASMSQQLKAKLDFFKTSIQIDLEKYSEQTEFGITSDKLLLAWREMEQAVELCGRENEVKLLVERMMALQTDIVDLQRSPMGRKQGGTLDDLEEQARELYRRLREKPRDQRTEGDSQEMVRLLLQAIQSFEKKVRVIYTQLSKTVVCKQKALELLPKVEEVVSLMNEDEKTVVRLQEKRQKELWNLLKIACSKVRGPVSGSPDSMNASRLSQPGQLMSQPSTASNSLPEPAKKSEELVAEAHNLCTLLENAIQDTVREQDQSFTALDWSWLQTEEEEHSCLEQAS

[16] = target: Interleukin-1 receptor-associated kinase 1 (Homo sapiens) (UniProt P51617); test: Inhibition of human IRAK1 kinase assessed as residual enzyme activity at 0.1 uM
[17] = target: LIM domain kinase 1 (Homo sapiens) (UniProt P53667); test: Inhibition of human LIMK1 kinase assessed as residual enzyme activity at 0.1 uM
[18] = target: Mitogen-activated protein kinase 1 (Homo sapiens) (UniProt P28482); test: Inhibition of human MAPK1 kinase assessed as residual enzyme activity at 0.1 uM
[19] = target: Maternal embryonic leucine zipper kinase (Homo sapiens) (UniProt Q14680); test: Inhibition of human MELK assessed as residual enzyme activity at 0.1 uM
[20] = target: Hepatocyte growth factor receptor (Homo sapiens) (UniProt P08581); test: Inhibition of human Met assessed as residual enzyme activity at 0.1 uM
[21] = target: Myosin light chain kinase, smooth muscle (Homo sapiens) (UniProt Q15746); test: Inhibition of human MLCK kinase assessed as residual enzyme activity at 0.1 uM
Chain of Myosin light chain kinase, smooth muscle (Homo sapiens) (Q15746 whole entry): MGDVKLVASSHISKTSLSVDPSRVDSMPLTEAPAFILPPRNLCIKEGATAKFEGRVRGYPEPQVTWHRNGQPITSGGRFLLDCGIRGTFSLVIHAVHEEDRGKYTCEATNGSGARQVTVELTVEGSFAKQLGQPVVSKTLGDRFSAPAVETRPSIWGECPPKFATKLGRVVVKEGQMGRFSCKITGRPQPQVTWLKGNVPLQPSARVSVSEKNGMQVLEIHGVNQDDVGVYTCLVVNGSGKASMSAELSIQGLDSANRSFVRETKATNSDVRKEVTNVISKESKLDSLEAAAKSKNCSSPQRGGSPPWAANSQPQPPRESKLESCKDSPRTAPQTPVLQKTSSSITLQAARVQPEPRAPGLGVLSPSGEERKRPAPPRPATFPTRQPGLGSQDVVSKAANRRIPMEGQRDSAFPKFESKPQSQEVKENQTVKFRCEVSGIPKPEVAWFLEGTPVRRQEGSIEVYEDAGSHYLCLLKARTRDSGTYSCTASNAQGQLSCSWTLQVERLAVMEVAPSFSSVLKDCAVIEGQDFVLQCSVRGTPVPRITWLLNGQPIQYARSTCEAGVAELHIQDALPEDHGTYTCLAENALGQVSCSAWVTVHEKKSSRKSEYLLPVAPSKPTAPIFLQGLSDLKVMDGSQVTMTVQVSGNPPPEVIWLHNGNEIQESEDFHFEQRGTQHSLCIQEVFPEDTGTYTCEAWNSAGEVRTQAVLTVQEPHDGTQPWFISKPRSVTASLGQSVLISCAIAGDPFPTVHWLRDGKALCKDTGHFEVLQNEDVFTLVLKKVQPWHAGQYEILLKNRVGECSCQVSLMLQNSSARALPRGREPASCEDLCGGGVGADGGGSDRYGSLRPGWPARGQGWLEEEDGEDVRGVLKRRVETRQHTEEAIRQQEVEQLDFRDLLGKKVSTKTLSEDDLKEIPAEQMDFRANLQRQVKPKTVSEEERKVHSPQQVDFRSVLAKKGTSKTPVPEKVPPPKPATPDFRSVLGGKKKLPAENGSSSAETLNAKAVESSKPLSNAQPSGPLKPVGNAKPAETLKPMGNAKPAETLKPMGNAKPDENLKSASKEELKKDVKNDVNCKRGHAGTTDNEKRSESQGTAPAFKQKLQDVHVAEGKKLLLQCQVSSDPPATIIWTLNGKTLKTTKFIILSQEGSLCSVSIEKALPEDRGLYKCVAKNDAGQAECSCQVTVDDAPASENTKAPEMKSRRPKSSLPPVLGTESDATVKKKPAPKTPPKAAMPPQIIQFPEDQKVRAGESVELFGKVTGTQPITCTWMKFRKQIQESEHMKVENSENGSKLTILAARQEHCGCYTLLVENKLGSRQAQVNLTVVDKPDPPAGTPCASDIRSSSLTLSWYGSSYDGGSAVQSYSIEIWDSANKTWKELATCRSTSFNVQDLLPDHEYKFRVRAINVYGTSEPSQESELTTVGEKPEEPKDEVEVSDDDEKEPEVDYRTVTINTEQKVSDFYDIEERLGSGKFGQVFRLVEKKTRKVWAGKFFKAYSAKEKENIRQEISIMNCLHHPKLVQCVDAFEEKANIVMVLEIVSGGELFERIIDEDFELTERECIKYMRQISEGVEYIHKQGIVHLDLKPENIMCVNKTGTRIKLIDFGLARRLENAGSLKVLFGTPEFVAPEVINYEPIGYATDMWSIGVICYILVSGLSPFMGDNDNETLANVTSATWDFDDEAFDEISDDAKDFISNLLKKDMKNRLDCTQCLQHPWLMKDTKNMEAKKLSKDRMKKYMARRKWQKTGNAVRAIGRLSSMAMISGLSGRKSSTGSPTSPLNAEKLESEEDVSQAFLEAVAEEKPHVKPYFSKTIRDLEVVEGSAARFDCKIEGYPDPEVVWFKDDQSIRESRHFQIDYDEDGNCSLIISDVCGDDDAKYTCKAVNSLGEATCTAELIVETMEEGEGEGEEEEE

[22] = target: Serine/threonine-protein kinase MRCK alpha (Homo sapiens) (UniProt Q5VT25); test: Inhibition of human MRCKalpha kinase assessed as residual enzyme activity at 0.1 uM
[23] = target: Serine/threonine-protein kinase PAK 2 (Homo sapiens) (UniProt Q13177); test: Inhibition of human PAK2 assessed as residual enzyme activity at 0.1 uM
[24] = target: Serine/threonine-protein kinase MARK2 (Homo sapiens) (UniProt Q7KZI7); test: Inhibition of human PAR-1Balpha kinase assessed as residual enzyme activity at 0.1 uM
[25] = target: Platelet-derived growth factor receptor beta (Homo sapiens) (UniProt P09619); test: Inhibition of human PDGFRbeta kinase assessed as residual enzyme activity at 0.1 uM
[26] = target: Protein kinase C gamma type (Homo sapiens) (UniProt P05129); test: Inhibition of human PKCgamma kinase assessed as residual enzyme activity at 0.1 uM
[27] = target: Serine/threonine-protein kinase D2 (Homo sapiens) (UniProt Q9BZL6); test: Inhibition of human PKD2 kinase assessed as residual enzyme activity at 0.1 uM
Homo sapiens [28] = species on record: Homo sapiens; test: Inhibition of human PKG1alpha kinase assessed as residual enzyme activity at 0.1 uM
[29] = target: Ribosomal protein S6 kinase alpha-1 (Homo sapiens, UniProt Q15418); test: Inhibition of human Rsk1 kinase assessed as residual enzyme activity at 0.1 uM
[30] = target: Serine/threonine-protein kinase Sgk1 (Homo sapiens) (UniProt O00141); test: Inhibition of human SGK assessed as residual enzyme activity at 0.1 uM
Chain of Serine/threonine-protein kinase Sgk1 (Homo sapiens) (O00141 whole entry): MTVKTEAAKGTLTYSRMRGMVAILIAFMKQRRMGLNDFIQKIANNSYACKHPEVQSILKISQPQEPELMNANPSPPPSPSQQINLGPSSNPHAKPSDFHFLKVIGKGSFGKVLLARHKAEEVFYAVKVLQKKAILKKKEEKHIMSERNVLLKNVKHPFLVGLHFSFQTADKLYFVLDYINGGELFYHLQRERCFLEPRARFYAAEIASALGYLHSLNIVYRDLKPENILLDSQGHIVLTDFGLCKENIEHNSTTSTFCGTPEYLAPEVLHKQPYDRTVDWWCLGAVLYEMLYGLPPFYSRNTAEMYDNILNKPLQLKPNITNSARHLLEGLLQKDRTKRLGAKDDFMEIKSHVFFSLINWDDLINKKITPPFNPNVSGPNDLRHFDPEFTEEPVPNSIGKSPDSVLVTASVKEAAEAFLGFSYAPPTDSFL

[31] = target: Angiopoietin-1 receptor (Homo sapiens) (UniProt Q02763); test: Inhibition of human Tie2 kinase assessed as residual enzyme activity at 0.1 uM
[32] = target: BDNF/NT-3 growth factors receptor (Homo sapiens) (UniProt Q16620); test: Inhibition of human TrkB kinase assessed as residual enzyme activity at 0.1 uM
[33] = target: Tyrosine-protein kinase ZAP-70 (Homo sapiens) (UniProt P43403); test: Inhibition of human ZAP70 kinase assessed as residual enzyme activity at 0.1 uM
Homo sapiens [34] = species on record: Homo sapiens; test: Inhibition of human PKBalpha assessed as residual enzyme activity at 0.1 uM
[35] = target: Serine/threonine-protein kinase 4 (MST1/STK4) (Homo sapiens) (UniProt Q13043); test: Inhibition of human MST1 kinase assessed as residual enzyme activity at 0.1 uM
Chain of Serine/threonine-protein kinase 4 (MST1/STK4) (Homo sapiens) (Q13043 whole entry, looked up): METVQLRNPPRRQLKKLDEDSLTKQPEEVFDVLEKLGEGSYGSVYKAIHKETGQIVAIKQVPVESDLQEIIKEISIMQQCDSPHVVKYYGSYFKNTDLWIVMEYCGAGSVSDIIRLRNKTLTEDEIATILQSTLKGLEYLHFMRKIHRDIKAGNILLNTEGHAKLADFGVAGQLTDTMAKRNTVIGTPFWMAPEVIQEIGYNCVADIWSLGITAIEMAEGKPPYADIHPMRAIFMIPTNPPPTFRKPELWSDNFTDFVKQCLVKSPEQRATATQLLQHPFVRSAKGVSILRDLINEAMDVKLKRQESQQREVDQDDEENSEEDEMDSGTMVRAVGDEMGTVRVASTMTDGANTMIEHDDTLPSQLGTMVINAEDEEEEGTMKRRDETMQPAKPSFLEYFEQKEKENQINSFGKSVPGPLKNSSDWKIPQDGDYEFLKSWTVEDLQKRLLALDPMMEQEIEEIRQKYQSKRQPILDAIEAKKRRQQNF

## CCN1C(=O)C(C)(C)c2cc3[nH]c4c(c3cc21)CCCc1c(C)n[nH]c1-4
MCF7
  IC50: 100 nM
MOLT-4
  IC50: 110 nM
[1]
  Activity: 106%
[2]
  Activity: 103%
[3]
  Activity: 82%
[4]
  Activity: 87%
[5]
  Activity: 98%
[6]
  Activity: 103%
HCT-116
  inhibition in vivo at 2.5 mg/kg: 82%
[7]
  Activity: 71%
Homo sapiens [8]
  Activity: 113%
[9]
  Activity: 66%
[10]
  Activity: 62%
[11]
  Activity: 86%
[12]
  Activity: 97%
[13]
  Activity: 107%
[14]
  Activity: 58%
[15]
  Activity: 114%
[16]
  Activity: 93%
[17]
  Activity: 79%
[18]
  Activity: 112%
[19]
  Activity: 53%
[20]
  Activity: 68%
[21]
  Activity: 102%
[22]
  Activity: 98%
[23]
  Activity: 103%
[24]
  Activity: 42%
[25]
  Activity: 103%
[26]
  Activity: 100%
[27]
  Activity: 105%
Homo sapiens [28]
  Activity: 100%
[29]
  Activity: 29%
[30]
  Activity: 99%
[31]
  Activity: 75%
[32]
  Activity: 5%
[33]
  Activity: 127%
Homo sapiens [34]
  Activity: 100%
[35]
  Activity: 49%
